Measured values taken from ChEMBL document CHEMBL4152271, “Polypharmacological profile of 1,2-dihydro-2-oxo-pyridine-3-carboxamides in the endocannabinoid system” (Eur J Med Chem, 2018).
Calls of active or inactive are those of the source. No cut-off for these calls is given here.

Assays:
[1] = target: T1, Lysophosphatidylserine lipase ABHD12 (Homo sapiens, UniProt Q8N2K0); assay: Inhibition of human ABHD12 expressed in HEK293 cells using 2-OG as substrate preincubated for 30 mins followed by substrate addition and measured after 5 mins by liquid scintillation spectroscopic method; format: cell-based
T1 sequence (Q8N2K0 whole entry): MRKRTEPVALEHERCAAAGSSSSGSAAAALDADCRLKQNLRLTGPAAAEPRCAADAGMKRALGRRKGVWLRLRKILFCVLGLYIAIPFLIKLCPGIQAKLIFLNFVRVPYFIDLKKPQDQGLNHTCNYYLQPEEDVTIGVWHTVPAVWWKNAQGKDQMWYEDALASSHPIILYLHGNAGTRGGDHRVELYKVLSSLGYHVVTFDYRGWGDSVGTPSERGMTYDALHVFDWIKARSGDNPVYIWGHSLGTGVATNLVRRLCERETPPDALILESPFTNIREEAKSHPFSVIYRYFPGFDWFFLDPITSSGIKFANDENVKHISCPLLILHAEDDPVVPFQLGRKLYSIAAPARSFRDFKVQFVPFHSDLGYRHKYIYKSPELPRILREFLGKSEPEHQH
In short: (§1)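 Homogenate (40 µg) of HEK293 cells stably transfected with hABHD6 or hABHD12, compound preincubated 30 min at 37 °C in […], 0.1% BSA, pH 7.6. DMSO vehicle; WWL70 10 µM or THL 20 µM as positive controls. 10 µM 2-OG added for 5 min at 37 °C, stopped with CHCl₃:MeOH. Aqueous phase counted; no-enzyme blanks and non-transfected HEK293 hydrolysis subtracted.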

[2] = target: T2, Fatty-acid amide hydrolase 1 (Homo sapiens, UniProt O00519); assay: Inhibition of FAAH in human U937 cells using AEA containing [ethanolamine-1-3H]AEA as substrate preincubated for 30 mins followed by substrate addition and measured after 15 mins by liquid scintillation spectroscopic method; format: cell-based
T2 sequence (O00519 whole entry): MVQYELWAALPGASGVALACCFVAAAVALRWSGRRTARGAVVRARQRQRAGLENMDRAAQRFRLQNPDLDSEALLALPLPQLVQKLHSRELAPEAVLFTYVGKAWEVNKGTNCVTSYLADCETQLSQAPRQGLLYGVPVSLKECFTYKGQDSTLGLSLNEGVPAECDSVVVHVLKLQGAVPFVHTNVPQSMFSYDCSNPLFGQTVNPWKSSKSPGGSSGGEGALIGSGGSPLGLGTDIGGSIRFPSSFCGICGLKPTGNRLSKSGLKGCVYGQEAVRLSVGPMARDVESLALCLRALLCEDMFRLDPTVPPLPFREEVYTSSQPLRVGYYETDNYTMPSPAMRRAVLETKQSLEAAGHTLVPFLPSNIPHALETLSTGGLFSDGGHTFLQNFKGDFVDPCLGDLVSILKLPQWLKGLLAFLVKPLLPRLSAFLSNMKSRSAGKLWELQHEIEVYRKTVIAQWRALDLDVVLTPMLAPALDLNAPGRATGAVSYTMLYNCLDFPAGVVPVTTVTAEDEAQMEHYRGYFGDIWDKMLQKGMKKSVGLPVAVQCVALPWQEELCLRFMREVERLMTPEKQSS
In short: (§2)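 U937 cell homogenate (100 µg) in 10 mM Tris-HCl, 1 mM EDTA, pH 8, 0.1% fatty acid-free BSA. Compound at 10 µM screening concentration, 30 min at 37 °C. FAAH: 100 nM AEA with 1 nM [³H]AEA tracer. MAGL: 1 µM 2-OG with 1 nM tritiated tracer. Both 15 min at 37 °C, stopped with CHCl₃:MeOH (1:1), aqueous phase counted.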

Monoglyceride lipase = target: T3, Monoglyceride lipase (Homo sapiens, UniProt Q99685); assay: Inhibition of MAGL in human U937 cells using 2-OG containing […] as substrate preincubated for 30 mins followed by substrate addition and measured after 15 mins by liquid scintillation spectroscopic method; format: cell-based; in short: as §2
T3 sequence (Q99685 whole entry): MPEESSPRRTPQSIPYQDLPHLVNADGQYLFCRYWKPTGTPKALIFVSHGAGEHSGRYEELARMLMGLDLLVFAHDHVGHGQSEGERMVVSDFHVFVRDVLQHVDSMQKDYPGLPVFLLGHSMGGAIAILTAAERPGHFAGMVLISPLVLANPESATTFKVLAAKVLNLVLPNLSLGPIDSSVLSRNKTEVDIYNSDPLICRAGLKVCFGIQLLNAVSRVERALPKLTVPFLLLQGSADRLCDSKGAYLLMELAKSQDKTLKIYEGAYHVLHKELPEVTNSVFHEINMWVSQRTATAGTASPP

Homo sapiens = organism: Homo sapiens; assay: Selectivity ratio of Ki for human CB1 receptor to Ki for human CB2 receptor
In short: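 Membranes expressing hCB1 or hCB2 (stably transfected CHO) in 50 mM Tris-HCl, 2.5 mM EDTA, 5 mM MgCl₂, 0.5% fatty acid-free BSA, pH 7.4. Incubated with compound and 0.5 nM [³H]CP55,940 for 90 min at 30 °C. Nonspecific binding with 10 µM […]. GF/B filtration, radioactivity counted, Ki derived. Mean ± SD, at least 3 experiments in triplicate.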

Cannabinoid receptor 2 [3] = target: T4, Cannabinoid receptor 2 (Homo sapiens, UniProt P34972); assay: Displacement of [3H]-CP55940 from human CB2 receptor expressed in CHO cell membranes after 90 mins
T4 sequence (P34972 whole entry): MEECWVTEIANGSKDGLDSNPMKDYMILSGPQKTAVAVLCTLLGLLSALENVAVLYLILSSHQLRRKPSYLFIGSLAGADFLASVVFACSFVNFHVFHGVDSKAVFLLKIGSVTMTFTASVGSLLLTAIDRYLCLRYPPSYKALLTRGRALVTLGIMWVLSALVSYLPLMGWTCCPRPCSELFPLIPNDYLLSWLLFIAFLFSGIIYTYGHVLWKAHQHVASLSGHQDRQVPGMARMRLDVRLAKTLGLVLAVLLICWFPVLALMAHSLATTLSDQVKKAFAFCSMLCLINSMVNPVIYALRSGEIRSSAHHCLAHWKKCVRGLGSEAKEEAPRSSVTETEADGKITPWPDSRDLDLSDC
In short: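 Membranes expressing hCB1 or hCB2 (stably transfected CHO) in 50 mM Tris-HCl, 2.5 mM EDTA, 5 mM MgCl₂, 0.5% fatty acid-free BSA, pH 7.4. Nonspecific binding with 10 µM […]. GF/B filtration, radioactivity counted, Ki derived. Mean ± SD, at least 3 experiments in triplicate.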

Cannabinoid receptor 1 [4] = target: T5, Cannabinoid receptor 1 (Homo sapiens, UniProt P21554); assay: Displacement of [3H]-CP55940 from human CB1 receptor expressed in CHO cell membranes after 90 mins
T5 sequence (P21554 whole entry): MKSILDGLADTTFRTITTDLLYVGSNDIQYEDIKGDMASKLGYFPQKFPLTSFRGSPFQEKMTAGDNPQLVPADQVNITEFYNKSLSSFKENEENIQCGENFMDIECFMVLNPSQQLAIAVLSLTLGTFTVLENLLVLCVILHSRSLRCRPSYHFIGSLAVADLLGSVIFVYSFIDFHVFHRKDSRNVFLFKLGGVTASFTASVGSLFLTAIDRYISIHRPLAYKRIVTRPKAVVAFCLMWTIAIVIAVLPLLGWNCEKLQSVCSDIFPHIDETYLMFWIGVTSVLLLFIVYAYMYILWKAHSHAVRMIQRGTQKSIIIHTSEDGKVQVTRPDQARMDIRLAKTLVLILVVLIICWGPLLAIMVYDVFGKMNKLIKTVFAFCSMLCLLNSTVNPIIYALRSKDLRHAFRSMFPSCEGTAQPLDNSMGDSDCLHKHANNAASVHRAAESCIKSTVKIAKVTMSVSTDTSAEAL

[5] = target: T6, Monoacylglycerol lipase ABHD6 (Homo sapiens, UniProt Q9BV23); assay: Inhibition of human ABHD6 expressed in HEK293 cells using 2-OG as substrate preincubated for 30 mins followed by substrate addition and measured after 5 mins by liquid scintillation spectroscopic method; format: cell-based; in short: as §1
T6 sequence (Q9BV23 whole entry): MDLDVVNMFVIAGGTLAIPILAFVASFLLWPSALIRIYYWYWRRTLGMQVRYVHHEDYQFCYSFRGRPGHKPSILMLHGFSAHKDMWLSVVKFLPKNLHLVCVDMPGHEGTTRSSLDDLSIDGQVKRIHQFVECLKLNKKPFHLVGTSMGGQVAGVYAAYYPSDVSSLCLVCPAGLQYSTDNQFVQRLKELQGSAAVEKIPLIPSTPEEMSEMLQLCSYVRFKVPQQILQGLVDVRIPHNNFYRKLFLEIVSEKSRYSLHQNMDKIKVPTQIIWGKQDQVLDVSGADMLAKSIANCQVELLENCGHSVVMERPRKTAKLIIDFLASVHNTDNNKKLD

U-937 [6] = assay: Inhibition of [ethanolamine-1-3H]AEA/unlabeled AEA uptake in human U937 cells preincubated for 15 mins followed by [ethanolamine-1-3H]AEA/unlabeled AEA addition and measured after 15 mins by scintillation counting method; format: functional, cell-based
In short: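 Intact U937 cells (0.5x10⁶ per sample) in RPMI, preincubated with compound for 15 min at 37 °C. Then 1 nM [ethanolamine-1-³H]AEA plus unlabeled AEA (final 100 nM) added for 15 min. Stopped by rapid filtration and ice-cold PBS/1% BSA washes, radioactivity counted. At least three experiments in triplicate, mean ± SD.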

Cannabinoid receptor 2 [7] = target: T4, Cannabinoid receptor 2; assay: Agonist activity at human CB2 receptor expressed in CHO cell membranes after 90 mins by [35S]GTPgammaS binding assay relative to control; format: functional
In short: (§3)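 Membranes (5 µg) of hCB2-expressing cells in 50 mM Tris-HCl, 3 mM MgCl₂, 0.2 mM EDTA, 100 mM NaCl, 0.5% fatty acid-free BSA, pH 7.4, with 10 µM GDP and 0.1 nM [³⁵S]GTPγS. Kept on ice, started by vehicle or compound, 90 min at 30 °C. Nonspecific binding with 10 µM GTPγS. Filtered on GF/B, radioactivity counted. At least three experiments in triplicate, mean ± SD.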

U-937 [8] = assay: Cytotoxicity against human U937 cells assessed as decrease in cell viability at 0.6 to 40 uM after 48 hrs by MTT assay; format: functional, cell-based
In short: (§4)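 U251MG (EMEM, 10% FBS) or U937 (RPMI 1640, 10% FBS) cells plated at 4x10³/well for 24h, then exposed to compounds (0–40 µM) for 48 h at 37°C. MTT reduction, formazan read at 595 nm. Viability as % of untreated control. Five independent experiments in triplicate, mean ± SD, ANOVA with Bonferroni.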

Cannabinoid receptor 2 [9] = target: T4, Cannabinoid receptor 2; assay: Agonist activity at human CB2 receptor expressed in CHO cell membranes after 90 mins by [35S]GTPgammaS binding assay; format: functional; in short: as §3
U-251 = assay: Cytotoxicity against human U251MG cells assessed as decrease in cell viability at 0.6 to 40 uM after 48 hrs by MTT assay; format: functional, cell-based; in short: as §4
Cannabinoid receptor 1 [10] = target: T5, Cannabinoid receptor 1; assay: Agonist activity at human CB1 receptor expressed in CHO cell membranes after 90 mins by [35S]GTPgammaS binding assay; format: functional, cell-based

SMILES | IC50 [1] | IC50 [2] | IC50 (Monoglyceride lipase) | Ratio Ki (Homo sapiens) | Ki (Cannabinoid receptor 2 [3]) | Ki (Cannabinoid receptor 1 [4]) | IC50 [5] | IC50 (U-937 [6]) | Emax (Cannabinoid receptor 2 [7]) | Activity (U-937 [8]) | EC50 (Cannabinoid receptor 2 [9]) | Activity (U-251) | EC50 (Cannabinoid receptor 1 [10])
COc1ccc(-c2c(Br)cn(Cc3ccc(F)cc3)c(=O)c2C(=O)NC2CCCCCC2)cc1 | > 10 µM | > 10 µM | > 10 µM | 2 to 54 | > 10 µM | > 10 µM | > 10 µM | > 10 µM |  |  |  |  | 
CCCCCCC(C)(C)c1ccc([C@@H]2C[C@H](O)CC[C@H]2CCCO)c(O)c1 |  |  |  |  |  |  |  |  | 196% |  |  |  | 
O=C(NC1CCCCCC1)c1c(-c2ccccc2)ccn(Cc2ccc(F)cc2)c1=O | > 10 µM | > 10 µM | > 10 µM | 2 to 54 | 0.187 µM | > 10 µM | > 10 µM | > 10 µM | 134% | Active | 0.501 µM | inactive | 
Cc1ccn(Cc2ccc(F)cc2)c(=O)c1C(=O)NC1CCCCCC1 | > 10 µM | 8.8 µM | > 10 µM | 2 to 54 | 0.0059 µM | 0.0117 µM | > 10 µM | 1.8 µM | 128% | Active | 0.0019 µM | inactive | 0.069 µM
COc1ccc(C(=O)c2c(C)n(CCN3CCOCC3)c3cc(I)ccc23)cc1 |  |  |  |  |  |  |  |  | 35% |  | 0.167 µM |  | 
O=C(NC1CCCCCC1)c1c(-c2ccccc2)c(Br)cn(Cc2ccc(F)cc2)c1=O | > 10 µM | > 10 µM | > 10 µM | 2 to 54 | 0.437 µM | > 10 µM | 3 µM | > 10 µM | 176% |  | 0.316 µM |  | 
